Results reported in ChEMBL document CHEMBL2086252, “Syntheses and evaluation of anticonvulsant activity of novel branched alkyl carbamates” (J Med Chem, 2012).
The source made the active and inactive calls. No cut-off for these calls is given here.

How the values were obtained:
[1] = Neurotoxicity in po dosed Sprague-Dawley albino rat assessed as minimal motor impairment by rotarod test; assay type: toxicity, organism-based; settings: in vivo
Procedure, shortened: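 Rats dosed orally; 4 rats per time point after dosing. Neurotoxicity was scored as motor impairment or sedation and reported as number of animals affected over number tested.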

Mus musculus [2] = assay: Anticonvulsant activity in albino CF1 mouse assessed as protection against subcutaneous metrazol-induced seizures at 30 mg/kg, ip after 0.5 hrs; assay type: functional, organism-based; set-up: dose 30 mg/kg
Procedure, shortened: (§1)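 Mice dosed ip at 30, 100 or 300 mg/kg, then tested 0.5 h and 4 h after administration in the MES or scMet test. Protection was recorded as animals protected over animals tested. Neurotoxicity was recorded as motor impairment or sedation, as animals affected over animals tested.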

Mus musculus [3] = assay: Anticonvulsant activity in albino CF1 mouse assessed as protection against subcutaneous metrazol-induced seizures at 100 mg/kg, ip after 0.5 hrs; assay type: functional, organism-based; set-up: dose 100 mg/kg; procedure, shortened: as §1
Mus musculus [4] = assay: Anticonvulsant activity in albino CF1 mouse assessed as protection against subcutaneous metrazol-induced seizures at 300 mg/kg, ip after 0.5 hrs; assay type: functional, organism-based; set-up: dose 300 mg/kg; procedure, shortened: as §1
Mus musculus [5] = assay: Anticonvulsant activity in albino CF1 mouse assessed as protection against subcutaneous metrazol-induced seizures at 30 mg/kg, ip after 4 hrs; assay type: functional, organism-based; set-up: dose 30 mg/kg; procedure, shortened: as §1
Mus musculus [6] = assay: Anticonvulsant activity in albino CF1 mouse assessed as protection against subcutaneous metrazol-induced seizures at 100 mg/kg, ip after 4 hrs; assay type: functional, organism-based; set-up: dose 100 mg/kg; procedure, shortened: as §1
Mus musculus [7] = assay: Anticonvulsant activity in albino CF1 mouse assessed as protection against subcutaneous metrazol-induced seizures at 300 mg/kg, ip after 4 hrs; assay type: functional, organism-based; set-up: dose 300 mg/kg; procedure, shortened: as §1
Mus musculus [8] = assay: Anticonvulsant activity in albino CF1 mouse assessed as protection against maximal electroshock-induced seizures at 30 mg/kg, ip after 0.5 hrs; assay type: functional, organism-based; set-up: dose 30 mg/kg; procedure, shortened: as §1
Mus musculus [9] = assay: Anticonvulsant activity in albino CF1 mouse assessed as protection against maximal electroshock-induced seizures at 100 mg/kg, ip after 0.5 hrs; assay type: functional, organism-based; set-up: dose 100 mg/kg; procedure, shortened: as §1
Mus musculus [10] = assay: Anticonvulsant activity in albino CF1 mouse assessed as protection against maximal electroshock-induced seizures at 300 mg/kg, ip after 0.5 hrs; assay type: functional, organism-based; set-up: dose 300 mg/kg; procedure, shortened: as §1
Mus musculus [11] = assay: Anticonvulsant activity in albino CF1 mouse assessed as protection against maximal electroshock-induced seizures at 30 mg/kg, ip after 4 hrs; assay type: functional, organism-based; set-up: dose 30 mg/kg; procedure, shortened: as §1
Mus musculus [12] = assay: Anticonvulsant activity in albino CF1 mouse assessed as protection against maximal electroshock-induced seizures at 100 mg/kg, ip after 4 hrs; assay type: functional, organism-based; set-up: dose 100 mg/kg; procedure, shortened: as §1
Mus musculus [13] = assay: Anticonvulsant activity in albino CF1 mouse assessed as protection against maximal electroshock-induced seizures at 300 mg/kg, ip after 4 hrs; assay type: functional, organism-based; set-up: dose 300 mg/kg; procedure, shortened: as §1
Mus musculus [14] = assay: Neurotoxicity in albino CF1 mouse assessed as minimal motor impairment at 30 mg/kg, ip after 0.5 hrs by rotarod test; assay type: toxicity, organism-based; set-up: dose 30 mg/kg, route intraperitoneal; settings: in vivo; procedure, shortened: as §1
Mus musculus [15] = assay: Neurotoxicity in albino CF1 mouse assessed as minimal motor impairment at 30 mg/kg, ip after 4 hrs by rotarod test; assay type: toxicity, organism-based; set-up: dose 30 mg/kg, route intraperitoneal; settings: in vivo; procedure, shortened: as §1
Mus musculus [16] = assay: Neurotoxicity in albino CF1 mouse assessed as minimal motor impairment at 100 mg/kg, ip after 4 hrs by rotarod test; assay type: toxicity, organism-based; set-up: dose 100 mg/kg, route intraperitoneal; settings: in vivo; procedure, shortened: as §1
Mus musculus [17] = assay: Neurotoxicity in albino CF1 mouse assessed as minimal motor impairment at 300 mg/kg, ip after 4 hrs by rotarod test; assay type: toxicity, organism-based; set-up: dose 300 mg/kg, route intraperitoneal; settings: in vivo; procedure, shortened: as §1
Rattus norvegicus [18] = assay: Anticonvulsant activity in Sprague-Dawley albino rat assessed as protection against maximal electroshock-induced seizures at 30 mg/kg, po after 1 hr; assay type: functional, organism-based; set-up: dose 30 mg/kg
Procedure, shortened: (§2)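 Rats dosed orally. Anti-MES protection was scored as animals protected over animals tested at each time after dosing. Neurotoxicity was scored as motor impairment or sedation, as animals affected over animals tested.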

Rattus norvegicus [19] = assay: Anticonvulsant activity in Sprague-Dawley albino rat assessed as protection against maximal electroshock-induced seizures at 30 mg/kg, po after 2 hrs; assay type: functional, organism-based; set-up: dose 30 mg/kg; procedure, shortened: as §2
Rattus norvegicus [20] = assay: Anticonvulsant activity in Sprague-Dawley albino rat assessed as protection against maximal electroshock-induced seizures at 30 mg/kg, po after 4 hrs; assay type: functional, organism-based; set-up: dose 30 mg/kg; procedure, shortened: as §2
Rattus norvegicus [21] = assay: Neurotoxicity in Sprague-Dawley albino rat assessed as minimal motor impairment at 30 mg/kg, po by rotarod test; assay type: toxicity, organism-based; set-up: dose 30 mg/kg, route oral; settings: in vivo; procedure, shortened: as §2
Rattus norvegicus [22] = assay: Anticonvulsant activity in po dosed Sprague-Dawley albino rat assessed as protection against maximal electroshock-induced seizures; assay type: functional
Procedure, shortened: (§3)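 Quantitative testing: rats dosed orally or ip in MES and scMet tests, and mice dosed ip, including the 6 Hz (32 mA) psychomotor seizure test. ED50 and TD50 were reported in mg/kg with ranges in parentheses. Protective index was calculated as TD50/ED50.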

Rattus norvegicus [23] = assay: Protective index, ratio of TD50 for po dosed Sprague-Dawley albino rat by rotarod test to ED50 for po dosed Sprague-Dawley albino rat by maximal electroshock seizures test; assay type: functional
Procedure, shortened: (§4)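 Protective index calculated as TD50/ED50, with TD50 and ED50 taken from the same species and dosing route.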

Rattus norvegicus [24] = assay: Anticonvulsant activity in po dosed Sprague-Dawley albino rat assessed as protection against subcutaneous metrazol-induced seizures; assay type: functional; procedure, shortened: as §3
Rattus norvegicus [25] = assay: Protective index, ratio of TD50 for po dosed Sprague-Dawley albino rat by rotarod test to ED50 for po dosed Sprague-Dawley albino rat by subcutaneous metrazol seizures test; assay type: functional; procedure, shortened: as §4
Rattus norvegicus [26] = assay: Anticonvulsant activity in Sprague-Dawley albino rat assessed as protection against pilocarpine-induced status epilepticus at 65 mg/kg, ip; assay type: functional, organism-based; set-up: dose 65 mg/kg
Procedure, shortened: (§5)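 Pilocarpine status epilepticus model in rats. Number and severity of convulsive seizures were observed behaviourally.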

Rattus norvegicus [27] = assay: Neurotoxicity in pilocarpine-induced status epilepticus Sprague-Dawley albino rat model assessed as minimal motor impairment at 100 mg/kg, ip after 0.25 hr by rotarod test; assay type: toxicity, organism-based; set-up: dose 100 mg/kg, route intraperitoneal; settings: in vivo
Rattus norvegicus [28] = assay: Neurotoxicity in pilocarpine-induced status epilepticus Sprague-Dawley albino rat model assessed as minimal motor impairment at 300 mg/kg, ip after 0.25 hr by rotarod test; assay type: toxicity, organism-based; set-up: dose 300 mg/kg, route intraperitoneal; settings: in vivo
Procedure, shortened: (§6)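 Rat pilocarpine status epilepticus model: test carbamate given at 0 or 30 min after the first observed Racine stage 3 motor seizure, which marks SE onset. Neurotoxicity was scored within the same model.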

Rattus norvegicus [29] = assay: Neurotoxicity in pilocarpine-induced status epilepticus Sprague-Dawley albino rat model assessed as minimal motor impairment at 30 mg/kg, ip after 0.25 hr by rotarod test; assay type: toxicity, organism-based; set-up: dose 30 mg/kg, route intraperitoneal; settings: in vivo; procedure, shortened: as §6
Rattus norvegicus [30] = assay: Neurotoxicity in pilocarpine-induced status epilepticus Sprague-Dawley albino rat model assessed as minimal motor impairment at 100 mg/kg, ip after 0.5 hrs by rotarod test; assay type: toxicity, organism-based; set-up: dose 100 mg/kg, route intraperitoneal; settings: in vivo
Rattus norvegicus [31] = assay: Neurotoxicity in pilocarpine-induced status epilepticus Sprague-Dawley albino rat model assessed as minimal motor impairment at 300 mg/kg, ip after 0.5 hrs by rotarod test; assay type: toxicity, organism-based; set-up: dose 300 mg/kg, route intraperitoneal; settings: in vivo; procedure, shortened: as §6
Rattus norvegicus [32] = assay: Neurotoxicity in pilocarpine-induced status epilepticus Sprague-Dawley albino rat model assessed as minimal motor impairment at 30 mg/kg, ip after 0.5 hrs by rotarod test; assay type: toxicity, organism-based; set-up: dose 30 mg/kg, route intraperitoneal; settings: in vivo; procedure, shortened: as §6
Rattus norvegicus [33] = assay: Neurotoxicity in pilocarpine-induced status epilepticus Sprague-Dawley albino rat model assessed as minimal motor impairment at 300 mg/kg, ip after 1 hr by rotarod test; assay type: toxicity, organism-based; set-up: dose 300 mg/kg, route intraperitoneal; settings: in vivo; procedure, shortened: as §6
Rattus norvegicus [34] = assay: Neurotoxicity in pilocarpine-induced status epilepticus Sprague-Dawley albino rat model assessed as minimal motor impairment at 30 mg/kg, ip after 1 hr by rotarod test; assay type: toxicity, organism-based; set-up: dose 30 mg/kg, route intraperitoneal; settings: in vivo; procedure, shortened: as §6
Rattus norvegicus [35] = assay: Neurotoxicity in pilocarpine-induced status epilepticus Sprague-Dawley albino rat model assessed as minimal motor impairment at 100 mg/kg, ip after 2 hrs by rotarod test; assay type: toxicity, organism-based; set-up: dose 100 mg/kg, route intraperitoneal; settings: in vivo
Rattus norvegicus [36] = assay: Neurotoxicity in pilocarpine-induced status epilepticus Sprague-Dawley albino rat model assessed as minimal motor impairment at 300 mg/kg, ip after 2 hrs by rotarod test; assay type: toxicity, organism-based; set-up: dose 300 mg/kg, route intraperitoneal; settings: in vivo; procedure, shortened: as §6
Rattus norvegicus [37] = assay: Neurotoxicity in pilocarpine-induced status epilepticus Sprague-Dawley albino rat model assessed as minimal motor impairment at 30 mg/kg, ip after 2 hrs by rotarod test; assay type: toxicity, organism-based; set-up: dose 30 mg/kg, route intraperitoneal; settings: in vivo; procedure, shortened: as §6
Rattus norvegicus [38] = assay: Neurotoxicity in pilocarpine-induced status epilepticus Sprague-Dawley albino rat model assessed as minimal motor impairment at 100 mg/kg, ip after 4 hrs by rotarod test; assay type: toxicity, organism-based; set-up: dose 100 mg/kg, route intraperitoneal; settings: in vivo
Rattus norvegicus [39] = assay: Neurotoxicity in pilocarpine-induced status epilepticus Sprague-Dawley albino rat model assessed as minimal motor impairment at 300 mg/kg, ip after 4 hrs by rotarod test; assay type: toxicity, organism-based; set-up: dose 300 mg/kg, route intraperitoneal; settings: in vivo; procedure, shortened: as §6
Rattus norvegicus [40] = assay: Neurotoxicity in pilocarpine-induced status epilepticus Sprague-Dawley albino rat model assessed as minimal motor impairment at 30 mg/kg, ip after 4 hrs by rotarod test; assay type: toxicity, organism-based; set-up: dose 30 mg/kg, route intraperitoneal; settings: in vivo; procedure, shortened: as §6
Rattus norvegicus [41] = assay: Anticonvulsant activity in ip dosed Sprague-Dawley albino rat assessed as protection against pilocarpine-induced status epilepticus after 0.5 hrs; assay type: functional; procedure, shortened: as §5

CCC(C)C(CC)COC(N)=O (racemic)
TD50 [1]: 291 mg/kg | Activity (Mus musculus [2]): inactive | Activity (Mus musculus [3]): Active | Activity (Mus musculus [4]): Active | Activity (Mus musculus [5]): inactive | Activity (Mus musculus [6]): inactive | Activity (Mus musculus [7]): inactive | Activity (Mus musculus [8]): inactive | Activity (Mus musculus [9]): Active | Activity (Mus musculus [10]): Active | Activity (Mus musculus [11]): inactive | Activity (Mus musculus [12]): inactive | Activity (Mus musculus [13]): inactive | Activity (Mus musculus [14]): Non-toxic | Activity (Mus musculus [15]): Non-toxic | Activity (Mus musculus [16]): Non-toxic | Activity (Mus musculus [17]): Non-toxic | Activity (Rattus norvegicus [18]): inactive | Activity (Rattus norvegicus [19]): inactive | Activity (Rattus norvegicus [20]): inactive | Activity (Rattus norvegicus [21]): Non-toxic | ED50 (Rattus norvegicus [22]): 52 mg/kg | Ratio TD50/ED50 (Rattus norvegicus [23]): 5.5 | ED50 (Rattus norvegicus [24]): 68 mg/kg | Ratio TD50/ED50 (Rattus norvegicus [25]): 4.3 | Activity (Rattus norvegicus [26]): Active | Activity (Rattus norvegicus [27]): Toxic | Activity (Rattus norvegicus [28]): Toxic | Activity (Rattus norvegicus [29]): Non-toxic | Activity (Rattus norvegicus [30]): Toxic | Activity (Rattus norvegicus [31]): Toxic | Activity (Rattus norvegicus [32]): Non-toxic | Activity (Rattus norvegicus [33]): Toxic | Activity (Rattus norvegicus [34]): Non-toxic | Activity (Rattus norvegicus [35]): Toxic | Activity (Rattus norvegicus [36]): Non-toxic | Activity (Rattus norvegicus [37]): Toxic | Activity (Rattus norvegicus [38]): Toxic | Activity (Rattus norvegicus [39]): Non-toxic | Activity (Rattus norvegicus [40]): Toxic | ED50 (Rattus norvegicus [41]): 96 mg/kg | ED97 (Rattus norvegicus [41]): 174 mg/kg
